Data set [1] has as its system Salmonella paratyphi. The data set is described as follows: Antibacterial activity against Salmonella paratyphi A CICC 20501 assessed as bacterial growth inhibition incubated for 18 to 24 hrs by microtiter broth dilution method. Format: functional, Salmonella enterica subsp. enterica serovar Paratyphi A. As to conditions: Salmonella enterica, time 18-24 hrs. The method, boiled down:
(§1)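 Log-phase bacteria grown at 37 °C in MHB, diluted to 10^5 CFU/mL, mixed 1:1 with serial peptide dilutions (peptide diluted in 0.01% acetic acid, 0.2% BSA); 37 °C for 18-24 h. MIC read by OD492 as lowest concentration giving no growth; mean of 3-5 independent experiments.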
Background: Dilution methods test growth across graded concentrations, often in twofold steps.

In data set [2] the test system is Salmonella enterica subsp. enterica serovar Paratyphi B. Kind of data set: Antibacterial activity against Salmonella paratyphi B CICC 21495 assessed as bacterial growth inhibition incubated for 18 to 24 hrs by microtiter broth dilution method. The data set is classed as functional. Conditions: time 18-24 hrs. The method, boiled down: as §1
The test system of data set [3] is Salmonella paratyphi. Kind of data set: Antibacterial activity against Salmonella paratyphi C CICC 21512 assessed as bacterial growth inhibition incubated for 18 to 24 hrs by microtiter broth dilution method. Format: functional. As to conditions: Salmonella enterica, time 18-24 hrs. The procedure, abridged: as §1
Another data set has as its system Shigella flexneri. Kind of data set: Antibacterial activity against Shigella flexneri CMCC 51571 assessed as bacterial growth inhibition incubated for 18 to 24 hrs by microtiter broth dilution method. Format: functional. Conditions: time 18-24 hrs. The method, boiled down:
(§2)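 Log-phase cells (grown overnight at 37 °C, subcultured in MHB) diluted to 10^5 CFU/mL in MHB and mixed 1:1 with serial peptide dilutions prepared in 0.01% acetic acid/0.2% BSA. Incubated 37 °C for 18-24 h. MIC is the lowest concentration giving no growth by OD492. Reported as the average of 3-5 independent experiments.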

Another data set relates to Salmonella enterica. Kind of data set: Antibacterial activity against Salmonella choleraesuis ATCC 13312 assessed as bacterial growth inhibition incubated for 18 to 24 hrs by broth dilution method. Format: functional. As to conditions: time 18-24 hrs. The method, boiled down: as §1
Another data set relates to Salmonella enteritidis. The data set is described as follows: Antibacterial activity against Salmonella enteritidis CICC 21527 assessed as bacterial growth inhibition incubated for 18 to 24 hrs by microtiter broth dilution method. Format: functional, Salmonella enterica subsp. enterica serovar Enteritidis. Conditions: Salmonella enterica, time 18-24 hrs. The procedure, abridged:
as §2

The subject of the next data set is Vibrio parahaemolyticus. The data set is described as follows: Antibacterial activity against Vibrio parahaemolyticus CICC 21617 assessed as bacterial growth inhibition incubated for 18 to 24 hrs by broth dilution method. Conditions: time 18-24 hrs. The data set is classed as functional. The method, boiled down: as §2
Another data set deals with Bacillus cereus. Kind of data set: Antibacterial activity against Bacillus cereus CMCC 63301 assessed as bacterial growth inhibition incubated for 18 to 24 hrs by microtiter broth dilution method. Format: functional. Conditions: time 18-24 hrs. The method, boiled down: as §2
The next data set relates to Micrococcus luteus. The data set is described as follows: Antibacterial activity against Micrococcus luteus CMCC 28001 assessed as bacterial growth inhibition incubated for 18 to 24 hrs by microtiter broth dilution method. The data set is classed as functional. As to conditions: time 18-24 hrs. The procedure, abridged:
as §2

The subject of the next data set is Bacillus pumilus. Kind of data set: Antibacterial activity against Bacillus pumilus CMCC 63202 assessed as bacterial growth inhibition incubated for 18 to 24 hrs by microtiter broth dilution method. The data set is classed as functional. As to conditions: time 18-24 hrs. The procedure, abridged:
as §2

In a further data set the test system is Pseudomonas fluorescens. Kind of data set: Antibacterial activity against Pseudomonas fluorescens CICC 21620 assessed as bacterial growth inhibition incubated for 18 to 24 hrs by microtiter broth dilution method. The data set is classed as functional. As to conditions: time 18-24 hrs. The method, boiled down: as §2
Another data set deals with Candida albicans. The data set is described as follows: Antifungal activity against Candida albicans ATCC 10231 assessed as fungal growth inhibition incubated for 18 to 24 hrs by microtiter broth dilution method. The data set is classed as functional. As to conditions: time 18-24 hrs. The procedure, abridged:
as §2

The subject of a further data set is Erythrocyte. The data set is described as follows: Hemolytic activity against human red blood cells assessed as concentration required to cause 10% hemoglobin release measured after 1 hr by microplate reader analysis. Format: ADME, cell-based. The method, boiled down: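 Fresh heparinized human RBCs washed three times in 10 mM PBS pH 7.4 and resuspended to about 1% (v/v) (5.4 × 10^8 cells/mL). Mixed 1:1 with peptide in PBS for 1 h at 37 °C, then centrifuged. Supernatant hemoglobin read at A540. PBS set as 0% and 0.1% Triton X-100 as 100% hemolysis. MHC is the concentration causing 10% hemolysis.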

The nature of data set [4]: Therapeutic index, ratio of MHC10 for human RBC to geometric mean of peptide MIC for Escherichia coli O157:H7 CICC 21530. As to conditions: human red blood cells (RBC), pooled result: one value given for 11 cell lines, strains, targets or settings, read-out: TI. Format: toxicity. The procedure, abridged:
(§3)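 Therapeutic index = MHC (peptide concentration giving 10% hemolysis of human RBCs, 1 h, 37 °C, A540) divided by geometric mean of MICs from broth microdilution (10^5 CFU/mL in MHB, 37 °C, 18-24 h, OD492).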

The nature of data set [5]: Therapeutic index, ratio of MHC10 for human RBC to geometric mean of peptide MIC for Staphylococcus aureus ATCC 29213. The data set is classed as toxicity. Conditions: human red blood cells (RBC), pooled result: one value given for 9 cell lines, strains, targets or settings, read-out: TI. The method, boiled down:
as §3

Data set [6] is described as follows: Hemolytic activity against human red blood cells assessed as hemoglobin release at 64 uM measured after 1 hr by microplate reader analysis relative to control. The data set is classed as ADME, cell-based, Erythrocyte. As to conditions: read-out: Activity. The method, boiled down: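 Fresh heparinized human RBCs washed in 10 mM PBS pH 7.4, ~1% (v/v) suspension mixed 1:1 with peptide in PBS, 1 h at 37 °C; after centrifugation, supernatant absorbance at 540 nm. Percent hemolysis relative to PBS (0%) and 0.1% Triton X-100 (100%).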

A further data set has as its system RAW264.7. Kind of data set: Cytotoxicity against mouse RAW264.7 cells assessed as increase in cell viability at 64 uM incubated for 24 hrs by MTT assay relative to control. The data set is classed as cell-based. As to conditions: raw264.7, 24 h. The method, boiled down: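 RAW264.7 macrophages were grown in DMEM with 10% FBS, 2 mM glutamine and penicillin/streptomycin at 37 °C in 5% CO2. Cells seeded at 1.0-2.0 × 10^4 per well and treated with peptide (final 0.25-64 µM) for 24 h at 37 °C. MTT at 0.5 mg/mL added for 4 h, formazan dissolved in DMSO, read at 570 nm.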

Data set [7] relates to Cell membrane. The data set is described as follows: Induction of inner membrane permeabilization in Escherichia coli O157:H7 CICC 21530 assessed as cytoplasmic beta-galactosidase release at 1 times MIC using ONPG as substrate by […]. The data set is classed as subcellular.
The subject of data set [8] is Cell membrane. The data set is described as follows: Induction of cell membrane depolarization in Escherichia coli O157:H7 CICC 21530 assessed as increase in fluorescence intensity at 0.5 to 2 times MIC preincubated for 90 mins followed by KCl addition and measured after 15 to 30 mins by DiSC3-5 staining based fluorescence spectroscopic technique. Format: subcellular. Conditions: time 105-120 min.

For data set [9], the system named is Escherichia coli. The data set is described as follows: Antibacterial activity against Escherichia coli O157:H7 CICC 21530 assessed as bacterial growth inhibition incubated for 18 to 24 hrs by microtiter broth dilution method. The data set is classed as functional. Conditions: time 18-24 hrs. The method, boiled down: as §1
In data set [10] the test system is Escherichia coli. The data set is described as follows: Antibacterial activity against Escherichia coli ATCC 25922 assessed as bacterial growth inhibition incubated for 18 to 24 hrs by microtiter broth dilution method. As to conditions: time 18-24 hrs. The data set is classed as functional. The method, boiled down:
as §2

Data set [11] relates to Escherichia coli. Kind of data set: Antibacterial activity against Escherichia coli ATCC 35150 assessed as bacterial growth inhibition incubated for 18 to 24 hrs by microtiter broth dilution method. The data set is classed as functional. As to conditions: time 18-24 hrs. The method, boiled down:
as §2

Another data set deals with Salmonella typhimurium. The data set is described as follows: Antibacterial activity against Salmonella typhimurium CMCC 51005 assessed as bacterial growth inhibition incubated for 18 to 24 hrs by microtiter broth dilution method. Format: functional, Salmonella enterica subsp. enterica serovar Typhimurium. Conditions: Salmonella enterica, time 18-24 hrs. The method, boiled down:
as §2

Data set [12] relates to Staphylococcus aureus. The data set is described as follows: Antibacterial activity against Staphylococcus aureus GIM 1.160 assessed as bacterial growth inhibition incubated for 18 to 24 hrs by microtiter broth dilution method. Format: functional. Conditions: time 18-24 hrs. The procedure, abridged:
as §2

The subject of data set [13] is Staphylococcus aureus. Kind of data set: Antibacterial activity against methicillin resistant Staphylococcus aureus ATCC 43300 assessed as bacterial growth inhibition incubated for 18 to 24 hrs by microtiter broth dilution method. The data set is classed as functional. As to conditions: time 18-24 hrs. The method, boiled down: as §1

Structures are written as SMILES. In brackets after ≈: the same amount, converted by molar mass. Activity calls are given as the source filed them. Bounds are passed on as bounds.

`CC[C@H](C)[C@H](NC(=O)CN)C(=O)NCC(=O)N[C@@H](C)C(=O)N[C@H](C(=O)N[C@@H](CC(C)C)C(=O)N[C@@H](CCCCN)C(=O)N[C@H](C(=O)N[C@@H](CC(C)C)C(=O)N[C@H](C(=O)N[C@H](C(=O)NCC(=O)N[C@@H](CC(C)C)C(=O)N1CCC[C@H]1C(=O)N[C@@H](C)C(=O)N[C@@H](CC(C)C)C(=O)N[C@H](C(=O)N[C@@H](CO)C(=O)N[C@@H](Cc1c[nH]c2ccccc12)C(=O)N[C@H](C(=O)N[C@@H](CCCCN)C(=O)N[C@@H](CCCNC(=N)N)C(=O)N[C@@H](CCCCN)C(=O)N[C@@H](CCCNC(=N)N)C(=O)N[C@@H](CCC(N)=O)C(=O)N[C@@H](CCC(N)=O)C(N)=O)[C@@H](C)CC)[C@@H](C)CC)[C@@H](C)O)[C@@H](C)O)C(C)C)C(C)C` [MELITTIN]: the MIC with Salmonella paratyphi [1] was determined as 0.7 µM (≈ 1.99 µg/mL); in data set [2], 0.35 µM (≈ 0.996 µg/mL); in the data set on Salmonella paratyphi [3], 0.7 µM (≈ 1.99 µg/mL); in the data set on Shigella flexneri, 0.7 µM (≈ 1.99 µg/mL); in the data set with Salmonella enterica it was 0.7 µM (≈ 1.99 µg/mL); in the data set on Salmonella enteritidis it was 1.41 µM (≈ 4.01 µg/mL). The MIC in the data set with Vibrio parahaemolyticus is 1.41 µM (≈ 4.01 µg/mL); with Bacillus cereus, 1.41 µM (≈ 4.01 µg/mL); in the data set on Micrococcus luteus it was 0.7 µM (≈ 1.99 µg/mL); with Bacillus pumilus, 0.35 µM (≈ 0.996 µg/mL); in the data set on Pseudomonas fluorescens, 1.41 µM (≈ 4.01 µg/mL); in the data set with Candida albicans, 2.81 µM (≈ 8 µg/mL). Moreover, in the data set on Erythrocyte, the MHC10 turned out to be 0.35 µM. Moreover, the selectivity ratio amounted to 0.44 in data set [4] and 0.43 in data set [5]. Moreover, the hemolysis at 1 h, 64 µM in data set [6] was 63.7%. In the data set with RAW264.7, the Activity is 1.85%. Further, the result in the data set on Cell membrane [7] and with Cell membrane [8] was Active.
In the case of `CN[C@H](CC(C)C)C(=O)N[C@H]1C(=O)N[C@@H](CC(N)=O)C(=O)N[C@H]2C(=O)N[C@H]3C(=O)N[C@H](C(=O)N[C@H](C(=O)O)c4cc(O)cc(O)c4-c4cc3ccc4O)[C@H](O)c3ccc(c(Cl)c3)Oc3cc2cc(c3O[C@@H]2O[C@H](CO)[C@@H](O)[C@H](O)[C@H]2O[C@H]2C[C@](C)(N)[C@H](O)[C@H](C)O2)Oc2ccc(cc2Cl)[C@H]1O` [VANCOMYCIN], the MIC was greater than 88.3 µM with Escherichia coli [9]; 88.3 µM (≈ 128 µg/mL) in the data set with Escherichia coli [10]; greater than 88.3 µM in the data set on Escherichia coli [11]; greater than 88.3 µM in the data set on Salmonella paratyphi [1]; 88.3 µM (≈ 128 µg/mL) in data set [2]; 88.3 µM (≈ 128 µg/mL) in the data set with Salmonella paratyphi [3]. Also, the MIC was 88.3 µM (≈ 128 µg/mL) in the data set with Shigella flexneri; greater than 88.3 µM with Salmonella enterica; greater than 88.3 µM with Salmonella typhimurium; 44.2 µM (≈ 64 µg/mL) in the data set with Salmonella enteritidis; 88.3 µM (≈ 128 µg/mL) with Vibrio parahaemolyticus; 1.38 µM (≈ 2 µg/mL) in the data set on Staphylococcus aureus [12]. For the same compound, the MIC in the data set with Bacillus cereus is 0.17 µM (≈ 0.246 µg/mL); in the data set on Micrococcus luteus it was 0.69 µM (≈ 1 µg/mL); in the data set on Bacillus pumilus, 0.35 µM (≈ 0.507 µg/mL); in the data set on Pseudomonas fluorescens, 0.35 µM (≈ 0.507 µg/mL); with Staphylococcus aureus [13], 1.38 µM (≈ 2 µg/mL); in the data set on Candida albicans, greater than 88.3 µM. Also, the MHC10 with Erythrocyte was greater than 88.32 µM.

Usually MIC stands for the smallest concentration in the dilution series that meets the test's criterion for growth inhibition.

The values above are taken from ChEMBL document CHEMBL4765236, “Insights into the Antimicrobial Activity and Cytotoxicity of Engineered α-Helical Peptide Amphiphiles” (J Med Chem, 2016).
